# Only some compounds are listed: those with a hit (about 1.8% of all), similar ones and a draw of the others.
# CHRM4 antagonist: blocks acetylcholine activation of human M4 receptor | AID 624125 | hit rate 0.73% among 360,000 | P08173 | inhibition, % at 3 µM | CHO-hM4 cells, ACh EC80, Fluo-8 calcium fluorescence;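 active = inhibition above its plate's cutoff, the mean inhibition of sample wells plus 3 SD, cut at about 27% in these data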;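 also: 0% = acetylcholine EC80 with DMSO and 100% = DMSO without agonist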
# Target sequence (P08173 whole entry, looked up): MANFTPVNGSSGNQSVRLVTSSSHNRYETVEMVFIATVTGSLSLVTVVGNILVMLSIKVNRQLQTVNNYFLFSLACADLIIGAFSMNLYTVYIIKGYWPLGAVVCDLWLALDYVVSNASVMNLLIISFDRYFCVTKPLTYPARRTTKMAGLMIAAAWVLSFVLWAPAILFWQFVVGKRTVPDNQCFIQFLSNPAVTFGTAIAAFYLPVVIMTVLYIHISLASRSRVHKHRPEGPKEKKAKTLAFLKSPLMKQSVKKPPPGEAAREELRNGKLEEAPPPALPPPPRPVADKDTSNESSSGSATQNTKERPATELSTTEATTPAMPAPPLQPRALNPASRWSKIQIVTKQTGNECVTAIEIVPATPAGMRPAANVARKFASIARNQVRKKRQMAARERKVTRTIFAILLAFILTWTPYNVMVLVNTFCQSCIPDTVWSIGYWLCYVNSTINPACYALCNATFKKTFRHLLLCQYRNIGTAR
# M5 ag: agonists of human muscarinic M5 receptor (CHRM5) | hit rate 0.19% among 360,000 | activation, % at 3 µM | CHO-K1 hM5 cells, Fluo-8 calcium fluorescence; 0% DMSO wells, 100% maximal acetylcholine response | P08912;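 active = activation above the run's mean over test compounds plus 3 SD, cut at about 23% in these data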;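 also: signal is peak over basal fluorescence ratio across the kinetic read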
# CHRM4 PAM: CHRM4 positive allosteric modulation; P08173; CHO-K1 hM4/Gqi5, Fluo-8 calcium fluorescence, ACh EC20; 0% = ACh EC20, 100% = maximal ACh; activation, % at 3 µM; hit rate 0.4% among 360,000; AID 624126;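 active = activation above its plate's cutoff, the mean activation of sample wells plus 3 SD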
# M4 ag: agonists of human muscarinic M4 receptor (CHRM4). CHO-K1 hM4/Gqi5, Fluo-8 calcium fluorescence; vehicle 0%, full acetylcholine response 100%. activation, % at 3 µM. hit rate 0.14% among 360,000. P08173. AID 624127;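 active = activation above the run mean over all test wells plus 3 SD, cut at about 32% in these data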;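 also: peak over basal fluorescence ratio per well then scaled between controls; 0% = DMSO wells and 100% = acetylcholine at EC100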
# CHRM5 PAM: CHRM5 positive allosteric modulation | P08912 | CHO-K1 hM5, Fluo-8 calcium, ACh EC20 PAM; 0% = ACh EC20, 100% = ACh EC100 | activation, % at 3 µM | hit rate 0.3% among 360,000 | AID 624038;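 active = activation above the run cutoff, the mean activation of all test compounds plus 3 SD, cut at about 18% in these data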
#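 Measured by: Fluo-8 calcium fluorescence; material: human M5 receptor in CHO-K1 cells; schedule: Post-acetylcholine fluorescence recording 140 s; benchmarks: low control EC20 acetylcholine (0%), high control EC100 acetylcholine (100%); read-out: Max/basal fluorescence ratio as % of EC20–EC100 ACh window; compound: single dose, 3 µM nominal final test concentration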
# M5 antag: blocks acetylcholine activation of human M5 receptor; P08912; CHO-hM5 cells, Fluo-8 calcium fluorescence, ACh EC80; inhibition, % at 3 µM; hit rate 0.59% among 360,000;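 active = inhibition above a per-plate cutoff, the mean of that plate's test compounds plus 3 SD, cut at about 27% in these data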;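 also: 0% = acetylcholine EC80 with DMSO and 100% = DMSO without agonist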
# An asterisk follows results filed as active.
SMILES,CHRM4 antagonist,M5 ag,CHRM4 PAM,M4 ag,CHRM5 PAM,M5 antag
CCN(CC)CCOC(=O)C1(c2ccc(OC)c(OC)c2)CCCC1,6,-8,-12,1,-16,28*
NC(=O)CSc1nc(O)cc(=O)n1-c1ccccc1,0,-1,17*,1,1,2
CC(O)CN1C(=O)C(CC(=O)Nc2ccc(Cl)cc2)SC1=Nc1ccccc1 (stereo not given),6,-2,-2,12,-6,10
CCN(CC)CCNC(=O)c1ccc(NC(=O)c2cc(S(=O)(=O)N3CCCCC3)ccc2C)cc1,69*,-10,-16,1,-38,36*
COc1ccc(C2=CC(=O)C[C@H](CN3C(=O)c4ccccc4C3=O)N(C(=O)OC(C)(C)C)O2)cc1,-1,0,-6,9,-3,2
CC(=O)c1c(C)n(-c2ccccc2Br)c2ccc(O)cc12,-19,-9,-6,1,-8,-1
CSC1=NSC2=NC(=O)/C(=C\c3cccs3)C(=N)N12,3,5,-1,2,0,-2
O=c1c2ccccc2[nH]c(=S)n1CCN1CCN(Cc2ccccc2)CC1,5,-7,-12,2,0,6
COc1ccc(S(=O)(=O)N2CCN(c3ccc(F)cc3)CC2)cc1C(=O)N1CCCC1,-17,-2,-2,2,-1,10
COC(=O)c1ccc(NC(=S)NCCc2cccc(C)c2)cc1,24,3,-19,14,-19,28*
CN(C)CCCC1(O)c2ccccc2CCc2ccccc21,10,-7,-14,11,-17,10
CCC(O)(CCN1CCCCC1)c1ccccc1 (stereo not given),33*,-10,-13,0,-23,23
O=C(C=CC(=O)OC1CCCCC1)OC1CCCCC1,-1,6,2,0,10,0
CC(=O)c1cccc(S(=O)(=O)N2CCC(C(=O)O)CC2)c1,-6,1,-9,1,5,-8
CC[C@@H](C)[C@H](NC(=O)OC(C)(C)C)c1nnc(S(=O)(=O)Cc2cc(C)ccc2C)o1,48*,-3,-15,2,-2,8
COc1ccc(C2NC(=S)N3C(c4ccc(OC)cc4)NC(=S)N23)cc1 (stereo not given),-2,-5,17,1,-2,0
CCOC(=O)C1(C)CCCN(C(=O)c2snnc2C)C1 (stereo not given),-11,1,3,0,-3,-4
C[C@@H]1CN([C@H](C)CO)C(=O)CCCn2cc(nn2)CO[C@H]1CN(C)S(=O)(=O)c1ccc(C#N)cc1,2,-1,-2,-1,0,11
CCOC(=O)c1c(NC(=O)COC)sc(C)c1C,-4,2,2,-2,6,-1
CC(C)OC(=O)CSc1nnc(COc2ccc([N+](=O)[O-])cc2)n1C,1,-3,9,1,8,-12
Cc1ncc(CN2CCCC(C(=O)Nc3ccc(-c4cccc(F)c4)cc3)C2)n1C (stereo not given),33*,-7,-16,7,-15,7
COc1ccccc1N1CCN(C(=O)c2cccc3c(=O)c(C)c(-c4ccccc4)oc23)CC1,-13,26*,-13,16,-19,12
Cc1ccc(CONC(=O)c2cccc([N+](=O)[O-])c2)cc1,2,1,0,0,5,0
Cc1oc(C(=O)O)cc1COc1ccccc1Cl,-1,30*,11,1,42*,6
CC(=O)N1CCN(C(=O)c2ccc(OC3CCN(CCc4ccccc4)CC3)cc2)CC1,11,-9,-11,0,-7,17
CN(C)CCCn1c(SCc2c(Cl)cccc2Cl)nnc1-c1ccncc1,15,-1,22*,4,5,-9
N#C/C(=C\Nc1ccc2cn[nH]c2c1)c1nc(-c2ccccc2)cs1,-3,1,3,1,-3,4
O=C(c1c(F)cccc1F)N1CCCC(c2nc(-c3ccc(Cl)cc3)no2)C1 (stereo not given),-4,-4,-10,10,-25,28*

# Bioassay records as filed in PubChem.
